# Published values gathered from unrelated publications.
# Cell line: T47D
# Observed: cell growth or viability
Compound,assay,conditions,measurement,value
COc1ccc(C(=O)/C=C/c2cccc(Cl)c2)cc1S(N)(=O)=O,SRB,48 h,GI50,2.1 µM
COc1cccc(Oc2ccccc2NC(=O)CNC(=O)c2cccc3ccccc23)c1,SRB,48 h,GI50,0.138 µM
COc1ccc(-c2ccc(-c3ccc(C(=N)N)nc3)s2)cc1,SRB,,GI50,1.92 µM
CCCCCCCC(=O)NCC(=O)OC,MTT,"10 µM, 48 h",inhibition,23%
O=C1C[C@@H](c2ccc(O)cc2)Oc2cc(O)cc(O)c21,MTT,48 h,IC50,4.17 µM
CC/C(=C(\c1ccc(O)cc1)c1ccc(OCCNC)cc1)c1ccccc1,,5 days,IC50,4.29 µM
O=C1Nc2ccccc2C1=NNc1nnc2n1N=C(c1ccccc1)CS2,SRB,10 µM,inhibition,36%
COc1ccccc1/C=C/C(=O)c1ccc(OC)c(S(N)(=O)=O)c1,SRB,10 µM,inhibition,83%
COc1ccc(-c2ccc(-c3ccc(C(=N)N)nc3)s2)cc1Cl,SRB,,GI50,1.99 µM
CC/C(=C(/c1ccc(OCCNC)cc1)c1ccc(B2OC(C)(C)C(C)(C)O2)cc1)c1ccccc1,,5 days,IC50,8.73 µM
CC[C@H](C)C(=O)O[C@H]1C[C@H](O)C=C2C=C[C@H](C)[C@H](CC[C@@H](O)C[C@@H](O)CC(=O)O)[C@H]21,SRB,72 h,IC50,133 µg/mL
